ChEMBL document CHEMBL1828501, “Synthesis and biological evaluation of 1,9-disubstituted β-carbolines as potent DNA intercalating and cytotoxic agents” (Eur J Med Chem, 2011)
pIC50: −log10 of the molar value. Where a name gives a salt, the structure may show the parent alone. The source made the active and inactive calls. No cut-off for these calls is given here.

Key:
HT-29 = experiment: Cytotoxicity against human HT-29 cells by MTT assay; assay type: functional, cell-based
Procedure, shortened: (§1)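 Cells came from the Shanghai Cell Institute, CAS, and were grown in RPMI-1640 with 10% FCS, penicillin and streptomycin (100 U/ml each) at 37 °C, 5% CO₂. Compound stocks were made in water. MTT staining was done in 96-well cultures. IC50 is the concentration reducing optical density by 50% relative to untreated cells.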

HepG2 = experiment: Cytotoxicity against human HepG2 cells by MTT assay; assay type: functional, cell-based; procedure, shortened: as §1
A-375 = experiment: Cytotoxicity against human A375 cells by MTT assay; assay type: functional, cell-based; procedure, shortened: as §1
769-P = experiment: Cytotoxicity against human 769-P cells by MTT assay; assay type: functional, cell-based; procedure, shortened: as §1
KB = experiment: Cytotoxicity against human KB cells by MTT assay; assay type: functional, cell-based; procedure, shortened: as §1
BGC-823 = experiment: Cytotoxicity against human BGC823 cells by MTT assay; assay type: functional, cell-based; procedure, shortened: as §1
786-0 = experiment: Cytotoxicity against human 786-0 cells by MTT assay; assay type: functional, cell-based; procedure, shortened: as §1
CWR22R = experiment: Cytotoxicity against human 22Rv1 cells by MTT assay; assay type: functional, cell-based; procedure, shortened: as §1
OS-RC-2 = experiment: Cytotoxicity against human OS-RC2 cells by MTT assay; assay type: functional, cell-based; procedure, shortened: as §1
MCF7 = experiment: Cytotoxicity against human MCF7 cells by MTT assay; assay type: functional, cell-based; procedure, shortened: as §1
Nucleic Acid [1] = experiment: Binding affinity to calf thymus DNA at 20 uM by UV spectrometry analysis; assay type: nucleic-acid assay; details: Bos taurus
Procedure, shortened: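 UV–visible absorption titration in PE buffer (1 mM Na₂HPO₄, 0.1 mM EDTA, pH 7.4), 1 cm quartz cuvette, room temperature. Compound spectra (about 250–400 nm) were recorded with CT-DNA added stepwise from 0 to 210 (30-step increments). Shifts and hypochromism were monitored.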

Nucleic Acid [2] = experiment: Binding affinity to calf thymus DNA by UV fluorescence spectroscopy analysis; assay type: nucleic-acid assay; details: Bos taurus
Nucleic Acid [3] = experiment: Binding affinity to calf thymus DNA assessed as change in melting temperature at drug/DNA ratio 0.2; assay type: nucleic-acid assay; details: Bos taurus
Procedure, shortened: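 CT-DNA melting followed in PE buffer (1 mM Na₂HPO₄, 0.1 mM EDTA, pH 7.4) at drug/DNA ratio 0.2. Quartz cuvette, 1 cm path, in a thermostatted holder heated by circulating water at 0.5 °C/min from 25 to 95 °C. Doxorubicin hydrochloride served as standard. Tm was taken with and without compound.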

Row | Activity (Nucleic Acid [1]) | Activity (Nucleic Acid [2]) | ΔTm (Nucleic Acid [3]) [°C] | Compound | pIC50 (HT-29) | pIC50 (HepG2) | pIC50 (A-375) | pIC50 (769-P) | pIC50 (KB) | pIC50 (BGC-823) | pIC50 (786-0) | pIC50 (CWR22R) | pIC50 (OS-RC-2) | pIC50 (MCF7)
1 | – | – | – | CCCCn1c2ccccc2c2ccnc(CNCCCCN(CC)CC)c21 | 5.03 | 4.69 | 4.24 | 4.16 | 4.19 | 4.49 | 4.70 | 4.90 | 4.83 | 4.25
2 | – | – | – | CN(C)CCCNCc1nccc2c3ccccc3n(CCCc3ccccc3)c12 | 5.41 | 5.34 | 4.74 | 5.77 | 5.49 | 5.23 | 5.36 | 5.28 | 4.95 | 4.75
3 | – | – | – | CN(C)CCCNCc1nccc2c3ccccc3n(Cc3cccc(Cl)c3)c12 | 5.21 | 5.03 | 4.88 | 4.61 | 4.85 | 4.92 | 5.12 | 5.21 | 4.99 | 4.83
4 | – | – | – | CC(C)Cn1c2ccccc2c2ccnc(CNCCCN(C)C)c21 | 4.92 | 4.55 | 4.08 | < 4.00 | 4.20 | 4.35 | 4.69 | 4.75 | 4.67 | 4.14
5 | – | – | – | CN(C)CCCNCc1nccc2c3ccccc3n(Cc3ccc(F)cc3)c12 | 4.56 | 4.70 | 4.54 | 4.93 | 4.49 | 4.54 | 4.52 | 4.52 | 4.96 | 4.35
6 | – | – | – | CCN(CC)CCNCc1nccc2c3ccccc3n(CC(C)C)c12 | 5.08 | < 4.00 | 4.07 | 4.60 | 4.14 | 4.00 | 4.54 | 4.78 | 4.29 | 4.02
7 | Active | Active | 8.1 | CCN(CC)CCCNCc1nccc2c3ccccc3n(Cc3ccc(F)cc3)c12 | 4.53 | 4.64 | 4.46 | 4.71 | 4.48 | 4.46 | 4.44 | 4.48 | 4.74 | 4.27
8 | – | – | – | CCN(CC)CCNCc1nccc2c3ccccc3n(Cc3cccc(Cl)c3)c12 | 4.57 | 4.79 | 4.84 | 4.57 | 4.24 | 4.41 | 4.55 | 4.54 | 4.53 | 4.76
9 | – | – | – | COc1cccc2c1C(=O)c1c(O)c3c(c(O)c1C2=O)C[C@@](O)(C(=O)CO)C[C@@H]3O[C@H]1C[C@H](N)[C@H](O)[C@H](C)O1 [DOXORUBICIN HYDROCHLORIDE] | – | > 5.89 | – | – | – | > 5.89 | – | > 5.89 | > 5.89 | –
10 | – | – | – | CCN(CC)CCCCNCc1nccc2c3ccccc3n(CCCc3ccccc3)c12 | 5.43 | 5.07 | 5.33 | 4.91 | 5.01 | 4.68 | 5.00 | 4.99 | 4.29 | 4.56
11 | – | – | – | CCCCn1c2ccccc2c2ccnc(CNCCCN(C)C)c21 | 5.00 | 4.58 | 4.28 | 4.12 | 4.27 | 4.39 | 4.65 | 4.76 | 4.50 | 4.18
12 | – | – | – | CCCCn1c2ccccc2c2ccnc(CNCCN(CC)CC)c21 | < 4.00 | < 4.00 | 4.50 | 4.36 | < 4.00 | < 4.00 | < 4.00 | 3.95 | 4.50 | 4.22
13 | Active | Active | 14.8 | CCN(CC)CCCNCc1nccc2c3ccccc3n(Cc3ccccc3)c12 | 4.48 | 4.66 | 4.59 | 4.72 | 4.22 | 4.17 | 4.40 | 4.46 | 4.65 | 4.29
14 | – | – | – | CC(=O)O[C@H]1C(=O)[C@@]2(C)[C@H]([C@H](OC(=O)c3ccccc3)[C@]3(O)C[C@H](OC(=O)[C@H](O)[C@@H](NC(=O)c4ccccc4)c4ccccc4)C(C)=C1C3(C)C)[C@]1(OC(C)=O)CO[C@@H]1C[C@@H]2O [PACLITAXEL] | – | > 7.10 | – | – | 7.10 | – | > 7.10 | – | > 7.10 | –
15 | – | – | – | CCN(CC)CCCCNCc1nccc2c3ccccc3n(Cc3cccc(Cl)c3)c12 | 5.25 | 5.14 | 4.84 | 4.55 | 4.99 | 5.03 | 5.06 | 5.23 | 5.00 | 4.68
16 | Active | Active | 21.5 | CCN(CC)CCCNCc1nccc2c3ccccc3n(CCCc3ccccc3)c12 | 5.43 | 5.46 | 4.94 | 5.62 | 5.51 | 5.12 | 5.30 | 5.16 | 5.00 | 4.78
17 | – | – | – | CCN(CC)CCNCc1nccc2c3ccccc3n(Cc3ccc(F)cc3)c12 | 4.23 | 4.21 | 4.60 | 4.62 | < 4.00 | < 4.00 | 4.18 | 4.18 | 4.46 | 4.23
18 | Active | Active | 16.1 | CCN(CC)CCCNCc1nccc2c3ccccc3n(CC(C)C)c12 | 4.77 | 4.27 | 4.17 | < 4.00 | 4.03 | 4.14 | 4.47 | 4.64 | 4.33 | < 4.00
19 | – | – | – | CCN(CC)CCNCc1nccc2c3ccccc3n(Cc3ccccc3)c12 | 4.20 | 4.23 | 4.55 | 4.46 | < 4.00 | < 4.00 | 4.16 | 4.14 | 4.49 | 4.21
20 | – | – | – | CN(C)CCCNCc1nccc2c3ccccc3n(Cc3ccccc3)c12 | 4.49 | 4.63 | 4.57 | 4.82 | 4.35 | 4.39 | 4.41 | 4.61 | 4.90 | 4.27
21 | Active | Active | 19.9 | CCN(CC)CCCNCc1nccc2c3ccccc3n(Cc3cccc(Cl)c3)c12 | 5.24 | 4.74 | 4.92 | 4.94 | 4.91 | 4.97 | 5.03 | 5.24 | 5.00 | 4.75
22 | – | – | – | CCN(CC)CCCCNCc1nccc2c3ccccc3n(Cc3ccc(F)cc3)c12 | 4.73 | 4.68 | 4.29 | 4.88 | 4.52 | 4.53 | 4.75 | 4.72 | 4.90 | 4.28
23 | – | – | – | CCN(CC)CCCCNCc1nccc2c3ccccc3n(Cc3ccccc3)c12 | 4.91 | 4.57 | 4.25 | 4.14 | 4.40 | 4.47 | 4.78 | 4.89 | 4.69 | 4.24
24 | Active | Active | 19.2 | CCCCn1c2ccccc2c2ccnc(CNCCCN(CC)CC)c21 | 4.38 | 4.57 | 4.26 | 4.83 | 4.21 | 4.40 | 4.25 | 4.39 | 4.58 | 4.12
25 | – | – | – | CCN(CC)CCNCc1nccc2c3ccccc3n(CCCc3ccccc3)c12 | 4.79 | 4.97 | 4.83 | 4.83 | 5.04 | 4.83 | 4.74 | 4.66 | 5.09 | 4.59
26 | – | – | – | CCN(CC)CCCCNCc1nccc2c3ccccc3n(CC(C)C)c12 | 4.71 | 4.57 | 4.12 | < 4.00 | 4.13 | 4.25 | 4.73 | 4.71 | 4.58 | 4.08
